Calls of active or inactive are those of the source. No cut-off for these calls is given here.
Key:
Mus musculus [1] = test: Inhibition of 5'-TCTGACRTTCT-X-TCTTRCAGTCT-3'-induced IL12 production in C57BL/6 mouse at 10 mg/kg, sc; type: functional, organism-based; parameters: dose 10 mg/kg
Outline: (§1)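 C57BL/6 mice received antagonist or control 10 mg/kg sc, either with TLR9 agonist 0.25 mg/kg sc or up to 48 h before it. Serum IL-12 was measured 2 h after agonist. Two or three independent experiments; mean ± SEM, Student's t test versus PBS.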

Mus musculus [2] = test: Inhibition of 5'-TCTGACRTTCT-X-TCTTRCAGTCT-3'-induced IL12 production in C57BL/6 mouse pretreated before up to 48 hrs of induction at 10 mg/kg, sc; type: functional, organism-based; parameters: dose 10 mg/kg; outline: as §1
[3] = molecular target: T1, Toll-like receptor 9 (Mus musculus) (UniProt Q9EQU3); test: Agonist activity at mouse TLR9 expressed in HEK293 cells assessed as activation of NF-kappaB at 10 ug/mL by SEAP reporter gene assay; type: functional, cell-based
T1 sequence (whole entry): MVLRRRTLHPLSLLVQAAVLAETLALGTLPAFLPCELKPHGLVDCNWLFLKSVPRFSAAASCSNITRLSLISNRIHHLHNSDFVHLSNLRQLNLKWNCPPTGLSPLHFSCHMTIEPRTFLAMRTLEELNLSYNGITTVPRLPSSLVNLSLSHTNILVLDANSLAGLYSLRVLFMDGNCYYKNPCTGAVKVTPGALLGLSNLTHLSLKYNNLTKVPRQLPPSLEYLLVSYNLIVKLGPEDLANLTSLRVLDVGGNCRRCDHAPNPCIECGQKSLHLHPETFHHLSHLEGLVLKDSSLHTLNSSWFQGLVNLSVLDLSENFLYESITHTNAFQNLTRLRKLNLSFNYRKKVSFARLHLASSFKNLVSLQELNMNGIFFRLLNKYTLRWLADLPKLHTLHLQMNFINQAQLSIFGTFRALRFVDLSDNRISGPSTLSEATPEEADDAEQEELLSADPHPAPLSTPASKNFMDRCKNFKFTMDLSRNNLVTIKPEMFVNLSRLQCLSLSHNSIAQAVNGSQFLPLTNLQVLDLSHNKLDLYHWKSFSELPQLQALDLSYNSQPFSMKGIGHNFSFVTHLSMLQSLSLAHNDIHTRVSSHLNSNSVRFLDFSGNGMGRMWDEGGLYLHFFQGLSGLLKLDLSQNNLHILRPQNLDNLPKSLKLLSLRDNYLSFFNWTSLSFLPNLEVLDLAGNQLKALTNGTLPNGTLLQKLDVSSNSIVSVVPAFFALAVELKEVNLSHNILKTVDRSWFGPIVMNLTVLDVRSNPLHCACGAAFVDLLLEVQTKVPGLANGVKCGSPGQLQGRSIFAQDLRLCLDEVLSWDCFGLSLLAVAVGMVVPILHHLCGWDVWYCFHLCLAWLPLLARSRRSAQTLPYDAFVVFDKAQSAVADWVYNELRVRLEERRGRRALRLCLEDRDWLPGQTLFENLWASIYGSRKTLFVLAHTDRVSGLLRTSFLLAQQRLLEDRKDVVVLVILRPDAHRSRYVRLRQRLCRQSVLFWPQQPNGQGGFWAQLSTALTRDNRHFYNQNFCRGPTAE
Outline: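 HEK293 cells stably expressing mouse TLR9 were transiently transfected with a SEAP reporter for 6 h. Compounds were added at 10 µg/mL for 18 h. SEAP was read with Quanti-Blue substrate and expressed as fold change in NF-κB activity.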

[4] = molecular target: T1, Toll-like receptor 9 (Mus musculus); test: Antagonist activity at mouse TLR9 expressed in HEK293 cells assessed as inhibition of 5'-CTATCTGTCGTTCTCTGT-3'-induced NF-kappaB activation by SEAP reporter gene assay; type: functional, cell-based
Outline: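 Mouse TLR9-HEK293 cells were transfected with a SEAP reporter for 6 h. They were then stimulated for 18 h with agonist (0.25 or 0.5 µg/mL) plus increasing antagonist concentrations or set agonist:antagonist ratios. Quanti-Blue read-out, reported as % NF-κB activity with agonist alone as 100%.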

PBMC = test: Inhibition of 5'-TCTGTCRTTCT-X-TCTTRCTGTCT-5'-induced human PBMC proliferation treated 72 hrs before induction; type: functional, cell-based

Activity [3] | Activity [4] | SMILES | Activity (Mus musculus [1]) | Activity (Mus musculus [2]) | Activity (PBMC)
inactive |  | CO[C@@H]1[C@H](OP(=O)(S)OC[C@H]2O[C@@H](n3cnc4c(N)ncnc43)[C@H](OC)[C@@H]2OP(=O)(S)OC[C@H]2O[C@@H](n3ccc(N)nc3=O)C[C@@H]2OP(=O)(S)OC[C@H]2O[C@@H](n3ccc(N)nc3=O)C[C@@H]2OP(=O)(S)OC[C@H]2O[C@@H](n3cc(C)c(=O)[nH]c3=O)C[C@@H]2OP(=O)(S)OC[C@H]2O[C@@H](n3cc(C)c(=O)[nH]c3=O)C[C@@H]2OP(=O)(S)OC[C@H]2O[C@@H](n3ccc(N)nc3=O)C[C@@H]2OP(=O)(S)OC[C@H]2O[C@@H](n3cc(C)c(=O)[nH]c3=O)C[C@@H]2OP(=O)(S)OC[C@H]2O[C@@H](n3ccc(N)nc3=O)C[C@@H]2OP(=O)(S)OC[C@H]2O[C@@H](n3cc(C)c(=O)[nH]c3=O)C[C@@H]2OP(=O)(S)OC[C@H]2O[C@@H](n3cnc4c(=O)[nH]c(N)nc43)C[C@@H]2OP(=O)(S)OC[C@H]2O[C@@H](n3cc(C)c(=O)[nH]c3=O)C[C@@H]2O)[C@@H](COP(=O)(S)O[C@H]2C[C@H](n3cc(C)c(=O)[nH]c3=O)O[C@@H]2COP(=O)(S)O[C@H]2[C@@H](O)[C@H](n3ccc(N)nc3=O)O[C@@H]2COP(=O)(S)O[C@H]2C[C@H](n3cc(C)c(=O)[nH]c3=O)O[C@@H]2COP(=O)(S)O[C@H]2C[C@H](n3cnc4c(N)ncnc43)O[C@@H]2COP(=O)(S)O[C@H]2C[C@H](n3cc(C)c(=O)[nH]c3=O)O[C@@H]2COP(=O)(S)O[C@@H]2C[C@@H](n3ccc(N)nc3=O)O[C@H]2CO)O[C@H]1n1ccc(N)nc1=O (stereo partly specified) | inactive | inactive | 
inactive | Active | CO[C@@H]1[C@H](OP(=O)(S)OC[C@H]2O[C@@H](n3ccc(N)nc3=O)C[C@@H]2OP(=O)(S)OC[C@H]2O[C@@H](n3cnc4c(=O)[nH]c(N)nc43)C[C@@H]2OP(=O)(S)OC[C@H]2O[C@@H](n3cc(C)c(=O)[nH]c3=O)C[C@@H]2OP(=O)(S)OC[C@H]2O[C@@H](n3cc(C)c(=O)[nH]c3=O)C[C@@H]2OP(=O)(S)OC[C@H]2O[C@@H](n3ccc(N)nc3=O)C[C@@H]2OP(=O)(S)OC[C@H]2O[C@@H](n3cc(C)c(=O)[nH]c3=O)C[C@@H]2OP(=O)(S)OC[C@H]2O[C@@H](n3ccc(N)nc3=O)C[C@@H]2OP(=O)(S)OC[C@H]2O[C@@H](n3cc(C)c(=O)[nH]c3=O)C[C@@H]2OP(=O)(S)OC[C@H]2O[C@@H](n3cnc4c(=O)[nH]c(N)nc43)C[C@@H]2OP(=O)(S)OC[C@H]2O[C@@H](n3cc(C)c(=O)[nH]c3=O)C[C@@H]2O)[C@@H](COP(=O)(S)O[C@H]2[C@@H](OC)[C@H](n3cnc4c(=O)[nH]c(N)nc43)O[C@@H]2COP(=O)(S)O[C@H]2C[C@H](n3cc(C)c(=O)[nH]c3=O)O[C@@H]2COP(=O)(S)O[C@H]2C[C@H](n3ccc(N)nc3=O)O[C@@H]2COP(=O)(S)O[C@H]2C[C@H](n3cc(C)c(=O)[nH]c3=O)O[C@@H]2COP(=O)(S)O[C@H]2C[C@H](n3cnc4c(N)ncnc43)O[C@@H]2COP(=O)(S)O[C@H]2C[C@H](n3cc(C)c(=O)[nH]c3=O)O[C@@H]2COP(=O)(S)O[C@@H]2C[C@@H](n3ccc(N)nc3=O)O[C@H]2CO)O[C@H]1n1ccc(=O)[nH]c1=O (stereo partly specified) |  |  | Active

From ChEMBL document CHEMBL1140884, “Oligodeoxyribonucleotide-based antagonists for Toll-like receptors 7 and 9” (2009)
